The values below come from paper PMC3354652 (Cancer Discovery, 2012).

The test system of assay [1] is RIP-Tag2 tumors. Nature of the assay: Tumor size. It is filed as in vivo, mouse. The following applies: RIP-Tag2 mice treated from age 14 to 17 weeks.
The subject of assay [2] is RIP-Tag2 tumors. Nature of the assay: Tumor vascularity. It is filed as in vivo, mouse. The note with it: for tumor vascularity / intratumoral hypoxia: RIP-Tag2 mice treated from age 14 to 17 weeks; for HIF-1α protein by western blot: RIP-Tag2 tumors.
For assay [3], the system named is RIP-Tag2 mice. Nature of the assay: Liver metastasis. It is filed as in vivo, mouse.
The test system of assay [4] is RIP-Tag2 tumors. The assay can be described thus: Tumor invasion. It counts as in vivo, mouse.
Assay [5] has as its system Snail1, N-cadherin, vimentin. The assay can be described thus: Western blot of mesenchymal markers in RIP-Tag2 tumors. It counts as in vivo, mouse. The note with it: for bands for Snail1, N-cadherin and vimentin in western blots: RIP-Tag2 tumors treated from age 14 to 15 weeks. The method, boiled down: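 Tumors came from RIP-Tag2 mice treated from age 14 to 15 weeks with vehicle, anti-VEGF antibody, a kinase inhibitor, or a combination. Snail1, N-cadherin and vimentin were immunoblotted in tumor lysates. Bands were quantified by densitometry and expressed as fold over vehicle. Groups had 4-8 surviving mice. Groups were compared by Student's t test or ANOVA with Fisher's multiple-comparison test.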
In general terms: A western blot detects proteins with antibodies after separation by electrophoresis.

Assay [6] has as its system RIP-Tag2 mice. Nature of the assay: Survival of RIP-Tag2 mice. It is filed as in vivo, mouse.
The subject of a further assay is Panc-1 tumors. The assay can be described thus: Orthotopic Panc-1 pancreatic adenocarcinomas in nude mice. It counts as in vivo, mouse.
The test system of assay [7] is RIP-Tag2 tumors. The following applies: RIP-Tag2 mice; cited from earlier work.
A further assay deals with c-Met. Nature of the assay: c-Met mRNA, total c-Met and phospho-c-Met in RIP-Tag2 tumors. The note with it: RIP-Tag2 tumors treated from age 14 to 15 weeks. It is filed as in vivo, mouse.
The mark [8] stands for this setting: RIP-Tag2 mice treated from age 14 to 17 weeks.
Setting [9] is: RIP-Tag2 mice treated from age 14 to 20 weeks.
The mark [10] stands for this setting: RIP-Tag2 mice age 14 to 17 weeks, vs corresponding group without PF-04217903.
Where [11] appears, read: western blot, treated from age 14 to 15 weeks.

“Also recorded” adds a separate entry of the source.

On to `COc1cc2nccc(Oc3ccc(NC(=O)C4(C(=O)Nc5ccc(F)cc5)CC4)cc3)c2cc1OC` [XL184, cabozantinib], for which the “mean sectional area of tumors” value with RIP-Tag2 tumors [1] came to 0.7 ± 0.1 mm^2. Moreover, in the assay with RIP-Tag2 tumors [2] (RIP-Tag2 mice, 3 weeks treatment), the “reduction in tumor vascularity” value came out at 79%. The liver micrometastases found entry in the assay on RIP-Tag2 mice [3] (RIP-Tag2 mice treated from age 10 to 14 weeks, 5 mice) is given as “none”. Also, the “mice with liver metastases visible microscopically” value with RIP-Tag2 mice [3] (setting [8]) is reported as “none were detected; also recorded: None of 5”. In the assay with RIP-Tag2 mice [3] (setting [9]), the “mice with small liver metastases” value is 5 of 6 and the “number of liver metastases per sectional area” value is 0.3 ± 0.2 metastases/mm^2. Also, in the assay with RIP-Tag2 tumors [4] (setting [8]), the “area density of trapped amylase-positive acinar cells in tumors” value was determined as 2.6 ± 0.4%. Besides, in the assay with RIP-Tag2 tumors [4] (RIP-Tag2 mice treated from age 14 to 17 weeks, onset controls 4.8 ± 0.5%), the “fewer amylase-positive (trapped acinar) cells than 14-week old onset controls” value is given as 46%. The “tumor shape and invasiveness” value in the assay with RIP-Tag2 tumors [4] (younger RIP-Tag2 mice treated from age 10 to 14 weeks) is “rounder and less invasive”. Besides, in assay [5], the “bands for Snail1, N-cadherin and vimentin in western blots” value is “less Snail1, N-cadherin, and vimentin”. Besides, in the assay with RIP-Tag2 mice [6] (RIP-Tag2 mice treated from 14 weeks of age), the “mice surviving until the experiment ended at age 20 weeks” value is recorded as “all”. The “overall survival versus vehicle or anti-VEGF antibody” value with RIP-Tag2 mice [6] (RIP-Tag2 mice treated from age 10 to 14 weeks) was “better overall survival”. Also, the “survival at 20 weeks” value with RIP-Tag2 mice [6] (RIP-Tag2 mice, treatment beginning at age 14 weeks, n = 6) is given as 100%.

As to `OCCn1cc(-c2cnc3nnn(Cc4ccc5ncccc5c4)c3n2)cn1` [PF-04217903], in the assay on RIP-Tag2 tumors [2], the “tumor vascularity” value is reported as “no reduction in overall vascularity” and the “HIF-1α protein by western blot” value is “not increased”. For the same compound, in the assay on Panc-1 tumors (3 weeks treatment), the “vascular pruning and intratumoral hypoxia” value is listed as “little effect”. Besides, in the assay on RIP-Tag2 mice [3] (setting [10]), the “average decrease in volume of metastases (metastatic tumor burden)” value came out at 78% and the “reduction in mean diameter of liver metastases when PF-04217903 was combined” value is 40%. Also, the “mice with liver metastases visible microscopically” value in the assay on RIP-Tag2 mice [3] (setting [8]) was 1 of 7 and one of 7. In [5], the “bands for Snail1, N-cadherin and vimentin in western blots” value is listed as “weaker”.

For `COc1cc2c(Oc3ccc(NC(=O)C4(C(=O)Nc5ccc(F)cc5)CC4)cc3F)ccnc2cc1OCCCN1CCOCC1` [XL880, foretinib], in the assay with RIP-Tag2 tumors [7], the “invasion and tumor cells in the liver” value was “decreases invasion and the appearance of tumor cells in the liver”; the “tumor growth” value is on record as “slows tumor growth”.

Consider `C[C@@H](Oc1cc(-c2cnn(C3CCNCC3)c2)cnc1N)c1c(Cl)ccc(F)c1Cl` [PF-02341066, crizotinib], for which, in the assay on RIP-Tag2 tumors [2], the “intratumoral hypoxia” value is reported as “did not change” and the “tumor vascularity” value is “did not change”. In addition, the “liver metastases found per mouse” value with RIP-Tag2 mice [3] (RIP-Tag2 mice treated for 3 weeks, vehicle average of 20 per mouse) is listed as 4. Moreover, the “mice with liver metastases visible microscopically” value in the assay with RIP-Tag2 mice [3] (setting [8]) was 3 of 4. Also, in the assay on RIP-Tag2 tumors [4] (setting [8]), the “tumor invasiveness: Invasion index and trapped acinar cells” value is recorded as “reduced invasiveness”.

In the case of `CCN(CC)CCNC(=O)c1c(C)[nH]c(/C=C2\C(=O)Nc3ccc(F)cc32)c1C` [sunitinib], in the assay with RIP-Tag2 tumors [1], the “mean sectional area of tumors” value stood at 3.7 ± 0.8 mm^2 and the “sectional area of tumors, less than age-matched vehicle controls” value is reported as 78%. Also, in the assay with RIP-Tag2 tumors [2], the “intratumoral hypoxia” value is reported as “greater hypoxia”, the “tumor vascularity” value is given as “fewer blood vessels” and the “HIF-1α protein by western blot” value is given as “greater”. Also, in the assay with Panc-1 tumors (3 weeks treatment), the “intratumoral hypoxia assessed by pimonidazole staining” value was “doubling”, the “invasiveness reflected by intratumoral acinar cells stained for amylase” value is reported as “exaggerated”, the “reduction in tumor vascularity” value was determined as 75% and the “tumor growth by bioluminescence imaging” value is on record as “grew slower”. In addition, the “mice with micrometastases in the liver” value in the assay on Panc-1 tumors (early stage) is 4 of 6. In the assay with RIP-Tag2 mice [3] (17-week old RIP-Tag2 mice treated for 3 weeks), the “number of liver metastases per sectional area” value is given as 1.3 ± 1.2 metastases/mm^2. In addition, in the assay on RIP-Tag2 mice [3] (setting [8]), the “number of liver metastases compared to the 17-week old vehicle group” value is reported as “twice” and the “size of liver metastases compared to vehicle group” value is recorded as 4 times. The “mean diameter of liver metastases” value in the assay on RIP-Tag2 mice [3] (RIP-Tag2 mice treated from age 14 to 17 weeks, vehicle 90 ± 9 μm) stood at 369 ± 267 μm. Moreover, the “tumor invasiveness: Invasion index and trapped acinar cells” value in the assay with RIP-Tag2 tumors [4] (setting [8]) is listed as “significantly greater”. In [5] (setting [11]), the “N-cadherin densitometry value, times greater than vehicle” value is given as 10 times; the “Snail1 densitometry value, times greater than vehicle” value stood at 3 times; the “vimentin densitometry value, times greater than vehicle” value was found to be 5 times. For the same compound, the “survival during the 3-week treatment” value with RIP-Tag2 mice [6] (RIP-Tag2 mice, age 14 to 17 weeks, vehicle 42%) is recorded as 80%. Besides, in the assay on c-Met, the “c-Met mRNA expression, fold the control value” is given as 6 fold.
